ChEMBL document CHEMBL5357044, “Discovery of a dual-acting inhibitor of interleukin-1β and STATs for the treatment of inflammatory bowel disease” (RSC Med Chem, 2024)
The source made the active and inactive calls. The rule behind the calls is not given here.

Legend:
[1] = molecular target: NLR family CARD domain-containing protein 4 (Mus musculus) (UniProt Q3UP24); experiment: Inhibition of NLRC4 inflammasome activation in mouse BMDM cells assessed as reduction in LPS-stimulated IL-1beta level at 50 to 200 nM pretreated for 1 hr followed by FLA-ST Ultrapure treatment for 4 hrs by ELISA; assay type: cell-based; details: dose 50-200 nM, time 5.0 hrs
Outline: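 BMDMs (RPMI 1640, 10% FBS, Glutamax, 20 ng mL−1 M-CSF) primed with 0.5 μg mL−1 LPS for 3 h, then compound for 1 h. Stimulated 4 h with FLA-ST Ultrapure 2.5 μg mL−1 (NLRC4) or poly(dA/dT) 0.25 μg mL−1 (AIM2). IL-1β measured by ELISA.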

[2] = Toxicity in mouse assessed as inactive state of animal at 2 mg/kg/day, ip treated for 7 days; assay type: organism-based; details: in vivo, 168 h, time 7 day
Outline: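 Preliminary tolerability study: mice (n = 2) injected intraperitoneally at 2 mg kg−1 per day for 7 days. General state and activity observed.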

Intestine [3] = experiment: Anti-colitis activity against DSS-induced ulcerative colitis mouse model assessed as decrease in STAT-1 level in intestinal tissue at 0.2 to 0.6 mg/kg, ip treated every 72 hrs for 9 days by Western blot analysis; assay type: functional, organism-based; details: dose 0.2-0.6 mg/kg, time 9.0 day
Outline: (§1)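 DSS model (2.5% in drinking water days 1–7, water days 8–9). Dosing was i.p. at 0.2 and 0.6 mg kg−1 in 50% PEG300 on days 2, 5, 8. Intestinal tissue taken at sacrifice on day 9. Lysed in RIPA with protease inhibitor and BCA-quantified, then run on SDS-PAGE/PVDF and probed for STAT1, STAT3, STAT5 and caspase-1. ECL detection.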

Colon [4] = experiment: Downregulation of IL-6 level in colon tissue of DSS-induced ulcerative colitis mouse model at 0.2 to 0.6 mg/kg, ip treated every 72 hrs for 9 days by ELISA; assay type: functional, organism-based; details: dose 0.2-0.6 mg/kg, time 9.0 day
Outline: (§2)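 Colitis induced with 2.5% DSS in drinking water on days 1–7, plain water days 8–9. Compound given i.p. at 0.2 and 0.6 mg kg−1 in 50% PEG300 on days 2, 5 and 8. Mice killed on day 9; colon tissue cytokines measured by ELISA. Mean ± s.e.m.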

Mus musculus [5] = experiment: Anti-colitis activity against DSS-induced ulcerative colitis mouse model assessed as decrease in hemafecia at 0.2 to 0.6 mg/kg, ip treated every 72 hrs for 9 days; assay type: functional, organism-based; details: dose 0.2-0.6 mg/kg, time 9.0 day
Outline: (§3)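 Mice given 2.5% DSS water days 1–7, then water to day 9. Dosing: i.p. 0.2 or 0.6 mg kg−1 in 50% PEG300 on days 2, 5, 8. Body weight and fecal occult blood scored daily. Colon length measured after sacrifice on day 9. Mean ± s.e.m.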

[6] = molecular target: NACHT, LRR and PYD domains-containing protein 3 (Mus musculus) (UniProt Q8R4B8); experiment: Inhibition of NLRP3 inflammasome activation in mouse J774.A1 cells assessed as reduction in mature IL-1beta release at 50 to 200 nM pretreated for 1 hr followed by nigericin treatment for 1 hr by Western blot analysis; assay type: cell-based; details: dose 50-200 nM, time 2.0 hrs
Outline: (§4)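 J774A.1 cells, LPS 1 μg mL−1 for 5 h, compound exposure, nigericin 10 μM 1 h. RIPA lysis with protease inhibitor and BCA quantitation, then SDS-PAGE/PVDF. Blocked 5% milk, primary antibodies overnight at 4 °C, HRP secondaries, ECL detection.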

[7] = molecular target: Signal transducer and activator of transcription 3 (Mus musculus) (UniProt P42227); experiment: Inhibition of STAT3 expression in LPS-treated mouse J774.A1 cells at 50 to 200 nM treated for 1 hr by Western blot analysis; assay type: cell-based; details: dose 50-200 nM
Outline: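 J774A.1 cells pretreated with LPS and compound, lysed in RIPA. pSTAT1, STAT1, pSTAT3, STAT3, pSTAT5 and STAT5 detected by SDS-PAGE western blot with ECL.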

Colon [8] = experiment: Anti-colitis activity against DSS-induced ulcerative colitis mouse model assessed as decrease in IL-1beta level in colon tissue at 0.2 to 0.6 mg/kg, ip treated every 72 hrs for 9 days by ELISA; assay type: functional, organism-based; details: dose 0.2-0.6 mg/kg, time 9.0 day; outline: as §2
Colon [9] = experiment: Downregulation of TNF-alpha level in colon tissue of DSS-induced ulcerative colitis mouse model at 0.2 to 0.6 mg/kg, ip treated every 72 hrs for 9 days by ELISA; assay type: functional, organism-based; details: dose 0.2-0.6 mg/kg, time 9.0 day; outline: as §2
Colon [10] = experiment: Anti-colitis activity against DSS-induced ulcerative colitis mouse model assessed as decrease in infiltration of inflammatory cells in colon tissue at 0.2 to 0.6 mg/kg, ip treated every 72 hrs for 9 days by H and E staining based analysis; assay type: functional, organism-based; details: dose 0.2-0.6 mg/kg, time 9.0 day
Outline: (§5)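 Colons were taken on day 9 from 2.5% DSS-fed mice (DSS days 1–7). Dosing was i.p. 0.2 or 0.6 mg kg−1 in 50% PEG300 on days 2, 5, 8. H&E-stained sections imaged at ×20 and scored for inflammatory infiltration, goblet cell depletion and crypt loss.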

[11] = molecular target: NACHT, LRR and PYD domains-containing protein 3 (Mus musculus) (UniProt Q8R4B8); experiment: Inhibition of NLRP3 inflammasome activation in mouse J774.A1 cells assessed as reduction in cleaved GSDMD production at 50 to 200 nM pretreated for 1 hr followed by nigericin treatment for 1 hr by Western blot analysis; assay type: cell-based; details: dose 50-200 nM, time 2.0 hrs; outline: as §4
[12] = molecular target: NACHT, LRR and PYD domains-containing protein 3 (Mus musculus) (UniProt Q8R4B8); experiment: Inhibition of NLRP3 inflammasome activation in mouse BMDM cells assessed as reduction in LPS-stimulated IL-1beta level at 50 to 200 nM pretreated for 1 hr followed by nigericin treatment for 30 mins by ELISA; assay type: cell-based; details: dose 50-200 nM, time 1.5 hrs
Outline: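 Bone-marrow macrophages in RPMI 1640/10% FBS/M-CSF. LPS priming at 0.5 μg mL−1 for 3 h, compound 1 h. NLRP3 then triggered by nigericin 10 μM for 0.5 h or imiquimod 900 μM for 2 h. Supernatant IL-1β by ELISA.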

Colon [13] = experiment: Anti-colitis activity against DSS-induced ulcerative colitis mouse model assessed as increase in crypt architecture in colon tissue at 0.2 to 0.6 mg/kg, ip treated every 72 hrs for 9 days by H and E staining based analysis; assay type: functional, organism-based; details: dose 0.2-0.6 mg/kg, time 9.0 day; outline: as §5
Mus musculus [14] = experiment: Anti-colitis activity against DSS-induced ulcerative colitis mouse model assessed as increase in colon length at 0.2 to 0.6 mg/kg, ip treated every 72 hrs for 9 days; assay type: functional, organism-based; details: dose 0.2-0.6 mg/kg, time 9.0 day; outline: as §3
Intestine [15] = experiment: Anti-colitis activity against DSS-induced ulcerative colitis mouse model assessed as decrease in STAT-3 level in intestinal tissue at 0.2 to 0.6 mg/kg, ip treated every 72 hrs for 9 days by Western blot analysis; assay type: functional, organism-based; details: dose 0.2-0.6 mg/kg, time 9.0 day; outline: as §1
Intestine [16] = experiment: Anti-colitis activity against DSS-induced ulcerative colitis mouse model assessed as decrease in STAT-5 level in intestinal tissue at 0.2 to 0.6 mg/kg, ip treated every 72 hrs for 9 days by Western blot analysis; assay type: functional, organism-based; details: dose 0.2-0.6 mg/kg, time 9.0 day; outline: as §1

NACHT, LRR and PYD domains-containing protein 3 (Mus musculus), sequence (Q8R4B8 whole entry, the tested form may be a part): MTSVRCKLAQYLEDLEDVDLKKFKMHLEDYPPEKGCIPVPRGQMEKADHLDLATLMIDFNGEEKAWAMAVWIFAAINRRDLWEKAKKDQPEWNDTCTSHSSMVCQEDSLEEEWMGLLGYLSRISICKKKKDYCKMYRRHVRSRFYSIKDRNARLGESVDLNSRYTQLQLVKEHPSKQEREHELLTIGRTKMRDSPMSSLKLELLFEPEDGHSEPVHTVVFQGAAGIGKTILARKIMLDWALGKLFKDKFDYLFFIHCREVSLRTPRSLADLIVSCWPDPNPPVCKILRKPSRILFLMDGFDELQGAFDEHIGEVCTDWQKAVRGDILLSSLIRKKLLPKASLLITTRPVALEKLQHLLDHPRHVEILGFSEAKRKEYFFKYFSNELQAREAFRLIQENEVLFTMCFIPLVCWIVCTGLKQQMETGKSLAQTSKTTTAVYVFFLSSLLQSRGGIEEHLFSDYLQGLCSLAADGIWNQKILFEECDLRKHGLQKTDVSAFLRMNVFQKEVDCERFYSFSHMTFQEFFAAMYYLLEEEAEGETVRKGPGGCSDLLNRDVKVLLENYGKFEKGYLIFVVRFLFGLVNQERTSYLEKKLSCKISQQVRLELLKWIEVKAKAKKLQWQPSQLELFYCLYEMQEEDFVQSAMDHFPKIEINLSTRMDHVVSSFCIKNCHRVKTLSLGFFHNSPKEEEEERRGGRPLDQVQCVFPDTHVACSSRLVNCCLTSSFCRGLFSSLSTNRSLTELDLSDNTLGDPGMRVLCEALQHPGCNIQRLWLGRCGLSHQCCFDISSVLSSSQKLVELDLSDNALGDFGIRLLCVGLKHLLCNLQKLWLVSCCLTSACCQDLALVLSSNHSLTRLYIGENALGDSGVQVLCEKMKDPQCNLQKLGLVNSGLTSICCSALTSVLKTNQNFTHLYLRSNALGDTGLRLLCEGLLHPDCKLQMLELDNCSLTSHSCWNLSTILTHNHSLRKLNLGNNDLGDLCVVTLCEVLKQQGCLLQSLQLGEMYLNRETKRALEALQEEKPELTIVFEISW
NLR family CARD domain-containing protein 4 (Mus musculus), sequence (Q3UP24 whole entry, the tested form may be a part): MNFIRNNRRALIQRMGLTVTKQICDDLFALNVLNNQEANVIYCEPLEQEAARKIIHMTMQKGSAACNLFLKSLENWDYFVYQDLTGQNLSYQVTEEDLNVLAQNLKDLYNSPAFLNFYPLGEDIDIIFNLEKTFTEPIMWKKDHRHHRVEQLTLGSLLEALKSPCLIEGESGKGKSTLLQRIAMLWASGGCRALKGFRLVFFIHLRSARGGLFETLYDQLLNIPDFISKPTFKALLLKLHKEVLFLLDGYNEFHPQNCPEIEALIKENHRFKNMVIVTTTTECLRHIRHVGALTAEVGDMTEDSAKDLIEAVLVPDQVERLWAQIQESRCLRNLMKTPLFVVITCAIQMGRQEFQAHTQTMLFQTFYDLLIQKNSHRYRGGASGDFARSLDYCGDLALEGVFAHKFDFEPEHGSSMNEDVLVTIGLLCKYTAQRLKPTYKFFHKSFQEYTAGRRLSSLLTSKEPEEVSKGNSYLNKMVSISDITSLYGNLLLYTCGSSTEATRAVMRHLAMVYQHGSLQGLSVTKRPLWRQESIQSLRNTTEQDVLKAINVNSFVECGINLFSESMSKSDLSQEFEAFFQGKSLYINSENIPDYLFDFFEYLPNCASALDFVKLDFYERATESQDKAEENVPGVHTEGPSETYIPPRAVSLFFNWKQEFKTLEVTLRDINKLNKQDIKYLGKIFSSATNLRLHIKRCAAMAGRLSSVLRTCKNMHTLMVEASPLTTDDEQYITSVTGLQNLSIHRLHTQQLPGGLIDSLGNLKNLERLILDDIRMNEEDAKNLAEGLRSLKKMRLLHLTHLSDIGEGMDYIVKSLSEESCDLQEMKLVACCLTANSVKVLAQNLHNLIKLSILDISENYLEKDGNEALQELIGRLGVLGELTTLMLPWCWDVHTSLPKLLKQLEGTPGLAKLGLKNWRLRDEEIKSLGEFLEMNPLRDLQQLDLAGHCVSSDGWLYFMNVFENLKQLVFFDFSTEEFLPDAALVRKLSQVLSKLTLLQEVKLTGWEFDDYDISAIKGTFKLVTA
Signal transducer and activator of transcription 3 (Mus musculus), sequence (P42227 whole entry): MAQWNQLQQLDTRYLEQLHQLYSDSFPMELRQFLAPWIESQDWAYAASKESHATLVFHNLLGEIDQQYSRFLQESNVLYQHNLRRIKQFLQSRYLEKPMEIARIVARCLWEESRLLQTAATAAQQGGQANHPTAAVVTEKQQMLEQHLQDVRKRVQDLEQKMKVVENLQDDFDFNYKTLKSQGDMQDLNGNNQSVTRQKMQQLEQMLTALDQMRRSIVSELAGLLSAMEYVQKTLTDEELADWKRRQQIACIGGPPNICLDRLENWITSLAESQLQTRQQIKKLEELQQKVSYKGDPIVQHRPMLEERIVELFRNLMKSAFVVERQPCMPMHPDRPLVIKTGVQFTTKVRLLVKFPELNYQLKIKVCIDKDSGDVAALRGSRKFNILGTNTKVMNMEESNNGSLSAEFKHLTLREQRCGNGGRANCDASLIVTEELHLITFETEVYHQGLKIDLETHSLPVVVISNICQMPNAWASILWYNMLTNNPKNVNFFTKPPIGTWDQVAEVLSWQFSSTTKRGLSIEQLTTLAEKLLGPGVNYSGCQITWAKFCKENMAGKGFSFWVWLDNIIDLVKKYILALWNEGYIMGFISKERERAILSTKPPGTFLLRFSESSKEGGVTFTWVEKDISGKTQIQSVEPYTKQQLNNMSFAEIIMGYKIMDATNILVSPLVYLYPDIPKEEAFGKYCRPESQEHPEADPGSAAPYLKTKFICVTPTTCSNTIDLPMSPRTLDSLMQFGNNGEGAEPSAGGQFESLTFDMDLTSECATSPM

With `Cc1cc(/C=C/C(=O)c2ccc(C(=O)N[C@@H](Cc3ccccc3)C(=O)N[C@@H](CC(C)C)B(O)O)cc2)cc(C)c1O` the inhibition [1] was “inactive”, the Activity [2] was “Toxic” and the Activity (Intestine [3]) was “Active”. The Activity (Colon [4]) was “inactive”, the Activity (Mus musculus [5]) was “Active” and the inhibition [6] was “Active”. For the same molecule, the inhibition [7] was “inactive”, the Activity (Colon [8]) was “Active” and the Activity (Colon [9]) was “inactive”. The Activity (Colon [10]) was “Active”, the inhibition [11] was “Active” and the inhibition [12] was “Active”. The Activity (Colon [13]) was “Active”, the Activity (Mus musculus [14]) was “Active” and the Activity (Intestine [15]) was “inactive”. The Activity (Intestine [16]) was “Active”.
